Bioassay records deposited in PubChem by Johns Hopkins Ion Channel Center.
TRPC4 inh – inhibitors of mouse TRPC4 channel; Q9QUQ5; HEK293 TRPC4beta/mu-opioid, DAMGO-evoked Fluo4 calcium flux; active compounds read low; B-score at 10 µM; actives 0.39% (n = 300,000); AID 2247;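 active means B-score over 3 SD under the library average, no early fluorescence shift, positive overall ratio signal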
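Assay system: Stable TRPC4beta/mu-opioid receptor HEK293 cells | Reagent: DAMGO in two steps, submaximal then maximal | Compound dosing: Single concentration per test compound | Signal: Fluo4 Ca2+ flux fluorescence | Evaluation: Per-well B score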
TRPC4 act – activators of mouse TRPC4 channel | HEK293 TRPC4beta/mu-opioid, Fluo4 calcium fluorescence; active compounds read high | B-score at 10 µM | actives 0.49% (n = 310,000);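 active means B-score above 5 SD of library B-scores, and initial fluorescence ratio not above library mean plus 5 SD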;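 further: positive B-score marks a calcium rise read as TRPC4 activation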
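Test system: HEK293 cells stably co-expressing mouse TRPC4beta and mu-opioid receptor | Schedule: Fluo4 dye loading 45 min at room temperature, 110 s recording | Measured by: Kinetic Fluo4 calcium fluorescence, 5 s baseline at 1 Hz | Evaluation: B score of integrated ratio | Controls: Buffer (low) and maximal DAMGO (high)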
TRPC6 act – activators of mouse TRPC6 channel. AID 2550. Q61143. B-score at 10 µM. HEK293-TRPC6 membrane potential dye fluorescence; active compounds read high. actives 0.13% (n = 310,000);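 active means B-score of the integrated fluorescence ratio above library mean plus 3 SD, and starting fluorescence ratio within library mean plus 5 SD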;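 further: higher score means more depolarization so channel activation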
Target sequence (Q61143 whole entry, looked up): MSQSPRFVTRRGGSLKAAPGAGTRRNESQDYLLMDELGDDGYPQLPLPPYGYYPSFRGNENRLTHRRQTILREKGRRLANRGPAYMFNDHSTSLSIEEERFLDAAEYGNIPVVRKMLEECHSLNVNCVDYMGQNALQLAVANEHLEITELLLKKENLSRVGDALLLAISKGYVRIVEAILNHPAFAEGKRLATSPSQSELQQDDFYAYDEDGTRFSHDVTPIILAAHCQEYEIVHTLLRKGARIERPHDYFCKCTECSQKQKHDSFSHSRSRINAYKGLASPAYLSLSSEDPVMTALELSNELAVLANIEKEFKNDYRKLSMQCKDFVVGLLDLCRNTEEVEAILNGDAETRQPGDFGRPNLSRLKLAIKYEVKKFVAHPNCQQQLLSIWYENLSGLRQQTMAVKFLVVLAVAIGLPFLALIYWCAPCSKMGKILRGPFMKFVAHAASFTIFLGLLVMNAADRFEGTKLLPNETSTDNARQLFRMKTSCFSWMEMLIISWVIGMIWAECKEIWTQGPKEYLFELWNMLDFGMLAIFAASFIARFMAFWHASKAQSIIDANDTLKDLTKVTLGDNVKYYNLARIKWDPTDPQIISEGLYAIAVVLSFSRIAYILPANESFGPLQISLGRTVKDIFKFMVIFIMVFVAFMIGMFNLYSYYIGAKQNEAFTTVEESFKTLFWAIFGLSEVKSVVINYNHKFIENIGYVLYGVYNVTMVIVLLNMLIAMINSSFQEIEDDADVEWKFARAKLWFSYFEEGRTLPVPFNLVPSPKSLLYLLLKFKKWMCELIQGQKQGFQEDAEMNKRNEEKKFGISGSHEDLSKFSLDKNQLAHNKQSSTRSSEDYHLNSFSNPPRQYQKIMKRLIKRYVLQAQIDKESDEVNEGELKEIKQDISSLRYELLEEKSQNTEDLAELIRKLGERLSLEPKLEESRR
TRPC4 PAM – allosterically enhances the mouse TRPC4 cation channel; Q9QUQ5; B-score at 10 µM; actives 0.42% (n = 310,000); HEK293 TRPC4beta/mu-opioid, DAMGO EC20, Fluo-4 Ca2+ flux; active compounds read high; AID 2227;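 active means B-score of calcium response area above 5 SD of library B-scores, with initial fluorescence ratio within 5 SD of library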;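 further: B-score of integrated fluorescence ratio over time as area under calcium response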
TRPC6 inh – inhibitors of mouse TRPC6 channel | HEK293-TRPC6, membrane potential dye, ACh-evoked depolarization; active compounds read low | B-score at 10 µM | actives 1.1% (n = 310,000) | AID 2553;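 active means B-score under library mean minus 3 SD, initial fluorescence not abnormally high, positive integrated signal ratio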;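 further: B-score derived from integrated fluorescence ratio over the kinetic read; more negative B-score means stronger inhibition of depolarization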
The depositor's hits bear a star. In the library only some 2.3% were active in any assay of this set; here they are far more common.

Cc1ccc(S(=O)(=O)N2CCN(c3cc4c(cc3[N+](=O)[O-])n(C)c(=O)n4C)CC2)cc1 was read as TRPC4 inh inactive, TRPC4 act inactive, TRPC6 act inactive, TRPC4 PAM 15* and TRPC6 inh inactive.
COc1cc(NC(=O)c2cc(C)no2)cc(OC)c1OC was read as TRPC4 inh inactive, TRPC4 act inactive, TRPC6 act inactive, TRPC4 PAM inactive and TRPC6 inh inactive.
For CCCCCCOc1ccc(/C(C)=N/NC2=NCCN2)cc1[N+](=O)[O-] the results were TRPC4 inh inactive, TRPC4 act inactive, TRPC6 act inactive, TRPC4 PAM inactive and TRPC6 inh inactive.
`Cc1ccc(C(=O)NNC(=S)NC(=O)c2ccco2)cc1` gave TRPC4 inh inactive, TRPC4 act 133*, TRPC6 act inactive, TRPC4 PAM inactive and TRPC6 inh inactive.
For CCN(CCNC(=O)C1CCN(Cc2nc(-c3cccc(Cl)c3)oc2C)CC1)c1ccccc1 the results were TRPC4 inh inactive, TRPC4 act inactive, TRPC6 act inactive, TRPC4 PAM inactive and TRPC6 inh inactive.
Screening COC(=O)CSc1ccsc1C(=O)O returned TRPC4 inh inactive, TRPC4 act inactive, TRPC6 act inactive, TRPC4 PAM inactive and TRPC6 inh inactive.
CC1(C)CC(Cc2nc(=S)[nH][nH]2)C(=O)O1 (stereo not drawn) was read as TRPC4 inh inactive, TRPC4 act inactive, TRPC6 act inactive, TRPC4 PAM inactive and TRPC6 inh inactive.
`Cc1nnsc1C(=O)N/N=C/c1ccccc1` gave TRPC4 inh inactive, TRPC4 act inactive, TRPC6 act inactive, TRPC4 PAM inactive and TRPC6 inh inactive.
For CCCCOc1ccc(CSCCN=C(N)N)cc1 the results were TRPC4 inh -6*, TRPC4 act inactive, TRPC6 act inactive, TRPC4 PAM inactive and TRPC6 inh inactive.
`COc1ccccc1CNC(=O)C(NS(=O)(=O)c1ccc2c(c1)OCCO2)C(C)C` (stereo not drawn) gave TRPC4 inh inactive, TRPC4 act inactive, TRPC6 act inactive, TRPC4 PAM inactive and TRPC6 inh inactive.
CCCCCCCCC[n+]1cccc2c3ccccc3ccc21 was read as TRPC4 inh inactive, TRPC4 act inactive, TRPC6 act inactive, TRPC4 PAM inactive and TRPC6 inh -5.7*.
For CCOC(=O)c1c(NC(=O)COC(=O)c2nc(Cl)ccc2Cl)sc2c1CCC2 the results were TRPC4 inh inactive, TRPC4 act inactive, TRPC6 act inactive, TRPC4 PAM inactive and TRPC6 inh inactive.
For COC(=O)CCCNC(=O)c1ccc(OC2CCN(CCc3ccccc3)CC2)cc1 the results were TRPC4 inh inactive, TRPC4 act 79*, TRPC6 act inactive, TRPC4 PAM inactive and TRPC6 inh inactive.
Cc1cc2cc(C#N)c(NCCNC(=S)NCCCN3CCOCC3)nc2cc1C was read as TRPC4 inh -6*, TRPC4 act inactive, TRPC6 act inactive, TRPC4 PAM inactive and TRPC6 inh inactive.
O=[N+]([O-])c1ccc(S(=O)(=O)Nc2nc3ccccc3nc2Nc2ccccc2)cc1 was read as TRPC4 inh inactive, TRPC4 act inactive, TRPC6 act inactive, TRPC4 PAM inactive and TRPC6 inh inactive.
`COc1cc(Cl)cc(C2NC(=S)NC(c3ccccc3)=C2C(C)=O)c1OCC(=O)O` (stereo not drawn) gave TRPC4 inh inactive, TRPC4 act inactive, TRPC6 act inactive, TRPC4 PAM inactive and TRPC6 inh inactive.
For c1ccc(-n2cc(CNCCc3cscn3)c(-c3ccc4c(c3)OCO4)n2)cc1 the results were TRPC4 inh inactive, TRPC4 act 46*, TRPC6 act inactive, TRPC4 PAM inactive and TRPC6 inh inactive.
COc1ccc(C(=O)NNC(=S)NC(=O)c2ccc(OC)cc2)cc1 was read as TRPC4 inh inactive, TRPC4 act 78*, TRPC6 act inactive, TRPC4 PAM inactive and TRPC6 inh inactive.
For Nc1ccc(Oc2ccccc2-c2ccccc2)cc1 the results were TRPC4 inh inactive, TRPC4 act inactive, TRPC6 act inactive, TRPC4 PAM 14* and TRPC6 inh inactive.
